Where “and” joins values, the source holds several entries; their conditions need not be identical. Equal entries are not always repeated.
Legend:
[1] = molecular target: T1, Estrogen receptor (Mus musculus) (UniProt O08537+P19785); assay: Anti-uterotrophic activity in mice as uterus dry weight (mg)/body weight (g) *100 at 125 ug dose; type: functional, tissue-based
Summary of the method: (§1)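 Immature female NMRI mice, 19 days old, groups of 10, given sc injections on 3 consecutive days. Each injection held 0.4 μg estrone plus the indole dose per animal, in olive oil (50 μL). Killed 24 h after the last injection. Uteri were fixed in Bouin solution, washed, and dried 24 h at 100 °C. Read-out was uterine dry weight (mg)/body weight (g) × 100, mean ± SD.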

[2] = molecular target: T1, Estrogen receptor (Mus musculus); assay: Anti-uterotrophic activity in mice as uterus dry weight (mg)/body weight (g) *100 at 1 ug dose; type: functional, tissue-based; summary of the method: as §1
[3] = molecular target: T1, Estrogen receptor (Mus musculus); assay: Anti-uterotrophic activity in mice as uterus dry weight (mg)/body weight (g) *100 at 25 ug dose; type: functional, tissue-based; summary of the method: as §1
[4] = molecular target: T1, Estrogen receptor (Mus musculus); assay: Anti-uterotrophic activity in mice as uterus dry weight (mg)/body weight (g) *100 at 5 ug dose; type: functional, tissue-based; summary of the method: as §1
[5] = molecular target: T1, Estrogen receptor (Mus musculus); assay: Uterotrophic activity in mice as uterus dry weight (mg)/body weight (g) *100 at 125 ug dose; type: functional, tissue-based
Summary of the method: (§2)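 Immature 19-day-old female NMRI mice, groups of 10. Compound dose per animal in olive oil (50 µL) sc on 3 consecutive days. Mice were killed 24 h after the last injection. Uteri were Bouin-fixed 20 h, cleaned, washed with alcoholic LiCl, and dried at 100 °C for 24 h. Effect = uterine dry weight (mg)/body weight (g) ×100; mean ± SD.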

[6] = molecular target: T1, Estrogen receptor (Mus musculus); assay: Uterotrophic activity in mice as uterus dry weight (mg)/body weight (g) *100 at 1 ug dose; type: functional, tissue-based; summary of the method: as §2
[7] = molecular target: T1, Estrogen receptor (Mus musculus); assay: Uterotrophic activity in mice as uterus dry weight (mg)/body weight (g) *100 at 25 ug dose; type: functional, tissue-based; summary of the method: as §2
[8] = molecular target: T1, Estrogen receptor (Mus musculus); assay: Uterotrophic activity in mice as uterus dry weight (mg)/body weight (g) *100 at 5 ug dose; type: functional, tissue-based; summary of the method: as §2
[9] = species: Rattus norvegicus; assay: Change in DMBA-induced mammary carcinoma tumor area in rats at 4 mg dose; type: functional
Summary of the method: (§3)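 Female Sprague-Dawley rats got one 20 mg DMBA dose by gavage at 50 days old and were palpated twice weekly from day 30. Rats were randomized once tumor area exceeded 140 mm². Dose (per kg) was given sc in olive oil, once daily Monday to Thursday and doubled on Friday. Tumor area was taken from caliper measurements of two perpendicular axes, twice weekly. Change per animal is given as median % and range.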

[10] = species: Rattus norvegicus; assay: Change in DMBA-induced mammary carcinoma tumor area in rats at 4 mg dose; -100-47; type: functional; summary of the method: as §3
[11] = species: Rattus norvegicus; assay: Change in body weight of DMBA-induced mammary carcinoma tumor bearing rats at 4 mg dose; type: functional
Summary of the method: (§4)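 DMBA-induced tumor-bearing Sprague-Dawley rats (20 mg DMBA by gavage at 50 days old), randomized when tumor area exceeded 140 mm². Dose per kg was given sc in olive oil, single dose daily Monday to Thursday, double dose Friday. Body weight was measured twice weekly. Read-out was % change in body weight.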

[12] = molecular target: T1, Estrogen receptor (Mus musculus); assay: Percentage inhibition of uterotrophic activity at 125 ug dose; type: functional
Summary of the method: (§5)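 Antiuterotrophic test in immature 19-day-old female NMRI mice (n=10), dosed sc on 3 consecutive days with 0.4 µg estrone per animal per day plus compound in olive oil. Uterine dry weight/body weight ×100 was read 24 h after the last dose. Inhibition % = 100 − [(E_S,T − E_V)/(E_S − E_V)]×100.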

[13] = molecular target: T1, Estrogen receptor (Mus musculus); assay: Percentage inhibition of uterotrophic activity at 5 ug dose; type: functional; summary of the method: as §5
[14] = species: Rattus norvegicus; assay: Partial remission (%) of DMBA-induced mammary carcinoma tumors in rats at 4 mg dose; type: functional
Summary of the method: (§6)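 Female Sprague-Dawley rats, 50 days old, given a single 20 mg DMBA dose in 1 mL olive oil by gavage. Rats were palpated twice weekly from day 30, and those without tumors by day 70 were discarded. Rats were randomized once tumor area exceeded 140 mm². Drug dose was per kg in olive oil (1 mL/kg) sc, single dose Mon–Thu and double dose Fri. Tumor area (caliper, two perpendicular axes) and body weight were measured twice weekly.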

[15] = species: Rattus norvegicus; assay: Percent unchanged DMBA-induced mammary carcinoma tumors in rats at 4 mg dose; type: functional; summary of the method: as §6
[16] = species: Rattus norvegicus; assay: Number of DMBA-induced mammary carcinoma tumors in rats at 4 mg dose; type: functional
Summary of the method: (§7)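 DMBA-induced tumors in Sprague-Dawley rats, entered when tumor area exceeded 140 mm². Dose per kg was given sc in olive oil, daily Monday to Thursday with a double dose Friday. Tumors were measured by calipers twice weekly. Tumor number was counted at the start of the test. Complete remission meant the tumor was no longer palpable. Partial remission meant reduction to ≤50% of initial size. New tumor appearance was recorded.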

[17] = species: Rattus norvegicus; assay: Formation of new DMBA-induced mammary carcinoma tumors in rats at 4 mg dose; type: functional; summary of the method: as §7
[18] = species: Rattus norvegicus; assay: Percent progressive DMBA-induced mammary carcinoma tumors in rats at 4 mg dose; type: functional; summary of the method: as §6
[19] = molecular target: T1, Estrogen receptor (Mus musculus); assay: Percentage inhibition of uterotrophic activity at 25 ug dose; type: functional; summary of the method: as §5
[20] = molecular target: T1, Estrogen receptor (Mus musculus); assay: Percentage inhibition of uterotrophic activity at 1 ug dose; type: functional; summary of the method: as §5
[21] = species: Rattus norvegicus; assay: Complete remission (%) of DMBA-induced mammary carcinoma tumors in rats at 4 mg dose; type: functional; summary of the method: as §7
[22] = species: Rattus norvegicus; assay: Change in DMBA-induced mammary carcinoma tumor area in rats at 5.1 mg dose; type: functional; summary of the method: as §3
[23] = species: Rattus norvegicus; assay: Change in DMBA-induced mammary carcinoma tumor area in rats at 5.1 mg dose; -44-333; type: functional; summary of the method: as §3
[24] = species: Rattus norvegicus; assay: Change in body weight of DMBA-induced mammary carcinoma tumor bearing rats at 1.7 mg dose; type: functional; summary of the method: as §4
[25] = species: Rattus norvegicus; assay: Change in body weight of DMBA-induced mammary carcinoma tumor bearing rats at 5.1 mg dose; type: functional; summary of the method: as §4
[26] = species: Rattus norvegicus; assay: Change in DMBA-induced mammary carcinoma tumor area in rats at 1.7 mg dose; type: functional; summary of the method: as §3
[27] = species: Rattus norvegicus; assay: Change in DMBA-induced mammary carcinoma tumor area in rats at 1.7 mg dose; 318-1054; type: functional; summary of the method: as §3
[28] = species: Rattus norvegicus; assay: Complete remission (%) of DMBA-induced mammary carcinoma tumors in rats at 5.1 mg dose; type: functional; summary of the method: as §7
[29] = species: Rattus norvegicus; assay: Percent unchanged DMBA-induced mammary carcinoma tumors in rats at 5.1 mg dose; type: functional; summary of the method: as §6
[30] = species: Rattus norvegicus; assay: Percent unchanged DMBA-induced mammary carcinoma tumors in rats at 1.7 mg dose; type: functional; summary of the method: as §6
[31] = species: Rattus norvegicus; assay: Number of DMBA-induced mammary carcinoma tumors in rats at 1.7 mg dose; type: functional; summary of the method: as §7
[32] = species: Rattus norvegicus; assay: Number of DMBA-induced mammary carcinoma tumors in rats at 5.1 mg dose; type: functional; summary of the method: as §7
[33] = species: Rattus norvegicus; assay: Formation of new DMBA-induced mammary carcinoma tumors in rats at 5.1 mg dose; type: functional; summary of the method: as §7
[34] = species: Rattus norvegicus; assay: Formation of new DMBA-induced mammary carcinoma tumors in rats at 1.7 mg dose; type: functional; summary of the method: as §7
[35] = species: Rattus norvegicus; assay: Percent progressive DMBA-induced mammary carcinoma tumors in rats at 5.1 mg dose; type: functional; summary of the method: as §6
[36] = species: Rattus norvegicus; assay: Partial remission (%) of DMBA-induced mammary carcinoma tumors in rats at 1.7 mg dose; type: functional; summary of the method: as §7
[37] = species: Rattus norvegicus; assay: Percent progressive DMBA-induced mammary carcinoma tumors in rats at 1.7 mg dose; type: functional; summary of the method: as §6
[38] = species: Rattus norvegicus; assay: Partial remission (%) of DMBA-induced mammary carcinoma tumors in rats at 5.1 mg dose; type: functional; summary of the method: as §6

T1 sequence (O08537 whole entry, looked up): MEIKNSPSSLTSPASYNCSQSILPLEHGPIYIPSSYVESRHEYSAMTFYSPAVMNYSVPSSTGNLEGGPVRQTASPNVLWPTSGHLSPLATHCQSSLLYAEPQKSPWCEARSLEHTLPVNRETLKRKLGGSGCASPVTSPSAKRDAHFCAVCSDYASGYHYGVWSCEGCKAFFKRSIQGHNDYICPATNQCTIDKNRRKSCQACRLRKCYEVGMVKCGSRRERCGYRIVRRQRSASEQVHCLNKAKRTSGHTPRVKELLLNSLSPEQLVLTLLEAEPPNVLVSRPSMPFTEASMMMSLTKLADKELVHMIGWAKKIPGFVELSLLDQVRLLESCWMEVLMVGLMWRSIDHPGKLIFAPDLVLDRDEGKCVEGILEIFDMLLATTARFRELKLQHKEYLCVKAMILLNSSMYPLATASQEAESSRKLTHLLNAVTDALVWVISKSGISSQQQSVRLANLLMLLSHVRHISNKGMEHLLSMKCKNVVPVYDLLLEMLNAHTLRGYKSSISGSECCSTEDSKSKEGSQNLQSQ
T1 sequence (P19785 whole entry, looked up): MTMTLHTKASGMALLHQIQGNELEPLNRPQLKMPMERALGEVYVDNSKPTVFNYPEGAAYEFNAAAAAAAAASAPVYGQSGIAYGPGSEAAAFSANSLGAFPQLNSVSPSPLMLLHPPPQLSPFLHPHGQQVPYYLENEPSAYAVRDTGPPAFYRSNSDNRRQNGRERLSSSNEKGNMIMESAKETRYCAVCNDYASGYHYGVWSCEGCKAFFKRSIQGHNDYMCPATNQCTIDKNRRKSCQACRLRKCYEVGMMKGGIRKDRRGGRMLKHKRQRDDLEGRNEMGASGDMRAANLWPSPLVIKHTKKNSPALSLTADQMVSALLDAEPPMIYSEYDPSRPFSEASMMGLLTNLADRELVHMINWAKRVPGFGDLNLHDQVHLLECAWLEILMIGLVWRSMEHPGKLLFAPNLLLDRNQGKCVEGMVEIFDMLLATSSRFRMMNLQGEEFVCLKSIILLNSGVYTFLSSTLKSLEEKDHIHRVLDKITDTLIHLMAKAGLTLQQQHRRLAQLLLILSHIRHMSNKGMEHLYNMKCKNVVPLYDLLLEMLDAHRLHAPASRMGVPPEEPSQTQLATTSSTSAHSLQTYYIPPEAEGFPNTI

CCc1c(-c2ccc(OC(C)=O)cc2)n(C)c2cc(OC(C)=O)ccc12
Anti-uterotrophic effect [1]: 34.7
Anti-uterotrophic effect [2]: 47.6
Anti-uterotrophic effect [3]: 33.5
Anti-uterotrophic effect [4]: 48.8
Uterotrophic effect [5]: 30
Uterotrophic effect [6]: 13.2
Uterotrophic effect [7]: 20.4
Uterotrophic effect [8]: 16.2
Change of tumor area [9]: -88%
Change of tumor area [10]: -100%
Change of body weight [11]: -7%
inhibition [12]: 52%
inhibition [13]: 14%
Partial remission [14]: 29%
Static tumors [15]: 21%
No. of tumors [16]: 18
New tumors [17]: 10
Progressed tumors [18]: 7%
inhibition [19]: 56%
inhibition [20]: 17%
Complete remission [21]: 43%

CC(=O)Oc1ccc(-c2c(C)c3cc(OC(C)=O)ccc3n2C)cc1
Anti-uterotrophic effect [1]: 28.8
Anti-uterotrophic effect [2]: 40
Anti-uterotrophic effect [3]: 36.6
Anti-uterotrophic effect [4]: 39.2
Uterotrophic effect [5]: 20.9
Uterotrophic effect [6]: 13.7
Uterotrophic effect [7]: 16.1
Uterotrophic effect [8]: 14.6
Change of tumor area [22]: 9% and 18%
Change of tumor area [23]: -44%
Change of body weight [24]: 2%
Change of body weight [25]: 0%
Change of tumor area [26]: 577%
Change of tumor area [27]: 318%
Complete remission [28]: 32%
inhibition [12]: 62%
inhibition [13]: 35%
Static tumors [29]: 19%
Static tumors [30]: 15%
No. of tumors [31]: 29
No. of tumors [32]: 37
New tumors [33]: 37
New tumors [34]: 38
Progressed tumors [35]: 39%
Partial remission [36]: 6%
Progressed tumors [37]: 70%
inhibition [19]: 42%
inhibition [20]: 33%
Partial remission [38]: 10%

— ChEMBL document CHEMBL1122517, “2-Phenylindoles. Relationship between structure, estrogen receptor affinity, and mammary tumor inhibiting activity in the rat” (1984)
